Assay [1] has as its target T1, Sphingosine kinase 2 (Mus musculus) (UniProt Q9JIA7).
T1 sequence (whole entry): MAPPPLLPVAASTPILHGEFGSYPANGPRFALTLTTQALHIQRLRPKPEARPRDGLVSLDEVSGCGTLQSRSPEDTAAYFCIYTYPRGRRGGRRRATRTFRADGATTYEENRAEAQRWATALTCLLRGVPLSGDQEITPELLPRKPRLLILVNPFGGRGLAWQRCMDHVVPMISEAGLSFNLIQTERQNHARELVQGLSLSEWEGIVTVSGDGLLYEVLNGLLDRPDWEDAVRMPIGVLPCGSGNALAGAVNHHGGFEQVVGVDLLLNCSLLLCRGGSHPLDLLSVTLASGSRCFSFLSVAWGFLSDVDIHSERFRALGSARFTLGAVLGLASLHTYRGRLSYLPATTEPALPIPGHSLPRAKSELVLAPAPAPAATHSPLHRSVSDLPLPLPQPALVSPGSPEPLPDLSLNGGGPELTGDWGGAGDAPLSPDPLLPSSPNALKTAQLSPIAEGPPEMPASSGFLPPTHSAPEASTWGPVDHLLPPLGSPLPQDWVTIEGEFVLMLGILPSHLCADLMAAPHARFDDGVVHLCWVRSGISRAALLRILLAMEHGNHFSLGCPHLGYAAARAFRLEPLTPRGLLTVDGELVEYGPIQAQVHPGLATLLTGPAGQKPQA
The experiment in a line: Inhibition of mouse recombinant SphK2 assessed as remaining enzyme activity at 10 uM using gamma[32P]ATP incubated for 20 mins by liquid scintillation counting method. The procedure, abridged: (§1)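 Cell lysate containing recombinant mouse SphK2 incubated with sphingosine and γ-[³²P]ATP, with or without inhibitor, 20 min. Reactions extracted, ³²P-S1P separated by TLC and counted by liquid scintillation. Activity reported as ³²P-S1P formed; screened at 10 μM, with some compounds also assayed at 1 μM. Each value is the mean of two experiments.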

In assay [2] the target is T1, Sphingosine kinase 2 (Mus musculus). The experiment in a line: Inhibition of mouse recombinant SphK2 assessed as remaining enzyme activity at 1 uM using gamma[32P]ATP incubated for 20 mins by liquid scintillation counting method. The procedure, abridged: as §1

Molecules are shown by their SMILES.

For the molecule `CN1CCN(c2ccc(-c3noc([C@@H]4CCN4C(=N)N)n3)cc2)CC1`, the Activity in assay [1] came out at 90%. With `N=C(N)N1CC[C@H]1c1nc(-c2ccc(-c3ccccc3)cc2)no1`, the Activity in assay [1] is 91%. On the same count and under the same terms, under `CCCCCCCCCCc1ccc(-c2noc([C@@H]3CCN3C(=N)N)n2)cc1` stands 12%. On to `CCCCCCCCCCc1ccc(-c2noc([C@@H]3CCCN3C(=N)N)n2)cc1`, for which the Activity in assay [1] was 9%; in assay [2], 46%. Take `N=C(N)N1CCC[C@H]1c1nc(-c2ccc(N3CCN(C(=O)C45CC6CC(CC(C6)C4)C5)CC3)cc2)no1`: in assay [1], the Activity worked out at 87%. Consider `CCCCCCc1ccc(-c2noc([C@@H]3CCN3C(=N)N)n2)cc1`, for which the Activity in assay [1] was found to be 45%; in assay [2], 86%. As for `N=C(N)N1CCC[C@H]1c1nc(-c2ccc(I)cc2)no1`, the Activity in assay [1] turned out to be 63%. Same read-out and setting: under `N=C(N)N1CCC[C@H]1c1nc(-c2ccc(CS(=O)(=O)c3ccccc3)cc2)no1` stands 88%; under `N=C(N)N1CCC[C@H]1c1nc(-c2ccc(N3CCN(C(=O)Cc4ccccc4)CC3)cc2)no1`, 86%. As to `CCCCCCCCCCCCCCCCc1noc([C@@H]2CCCN2C(=N)N)n1`, the Activity in assay [1] is 52%.

Turning to `N=C(N)N1CCC[C@H]1c1nc(-c2ccc(N3CCN(Cc4ccccc4)CC3)cc2)no1`, the Activity in assay [1] amounted to 89%. Same read-out and setting: the figure for `CCCCCCCCc1noc([C@@H]2CCCN2C(=N)N)n1` is 88%. In the case of `CCCCCCCCCCCCCCc1ccc(-c2noc([C@@H]3CCCN3C(=N)N)n2)cc1`, the Activity was determined as 16% in assay [1] and 52% in assay [2]. The matching figures for `CCCCCCCCCCCCc1ccc(-c2noc([C@@H]3CCCN3C(=N)N)n2)cc1`: 15% and 56%. With `CCCCCCCCc1ccc(-c2noc([C@@H]3CCCN3C(=N)N)n2)cc1`, the figures for the Activity in assay [1] and in assay [2] were 9% and 44%, respectively.

On to `N=C(N)N1CC[C@H]1c1nc(-c2ccc(N3CCOCC3)cc2)no1`, for which, in assay [1], the Activity was found to be 94%.

In the case of `CCCCCCCCCCCCc1noc([C@@H]2CCCN2C(=N)N)n1`, in assay [1], the Activity stood at 57%. With `CCOCc1cc(C)cc(Cc2ccc(-c3noc([C@@H]4CCCN4C(=N)N)n3)cc2)c1`, the Activity in assay [1] came out at 46%; in assay [2] it was 99%. Take `N=C(N)N1CCC[C@H]1c1nc(-c2ccc(CCc3ccccc3)cc2)no1`: in assay [1], the Activity amounted to 70%. As to `CC(C)CC(=O)N1CCN(c2ccc(-c3noc([C@@H]4CCCN4C(=N)N)n3)cc2)CC1`, the Activity in assay [1] came out at 90%. In the case of `CCCCCCc1ccc(-c2noc([C@@H]3CCCN3C(=N)N)n2)cc1`, the Activity came to 35% in assay [1] and 76% in assay [2].

The record behind these values is ChEMBL document CHEMBL3627716, “Structure-activity relationship studies of the lipophilic tail region of sphingosine kinase 2 inhibitors” (Bioorg Med Chem Lett, 2015).
